Calls of active or inactive are those of the source. The calls are words filed in the database; no cut-off is given here.
What was measured:
[1] = Antitumor activity against human MDA231 cells after 24 to 48 hrs by MTT assay; type: functional, cell-based; details: MDA-MB-231
Outline: (§1)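 MTT read-out. Cells grown at 37 °C in DMEM with 10 mM glucose, 10% fetal calf serum, penicillin/streptomycin and 2 mmol/L glutamine. Seeded at 10^5 cells per well and left 24 h to attach, then compound added over a range of concentrations and cells grown 24 or 48 h. MTT at 1 mg/mL for 2 h at 37 °C in the dark, formazan dissolved in DMSO, OD read at 550 nm. Values are % of vehicle control (0.5% DMSO); IC50 by linear and polynomial regression; triplicate.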

SW-620 = assay: Antitumor activity against human SW620 cells after 24 to 48 hrs by MTT assay; type: functional, cell-based; outline: as §1
U-937 = assay: Antitumor activity against human U937 cells after 24 to 48 hrs by MTT assay; type: functional, cell-based; outline: as §1
MCF7 [2] = assay: Cytotoxicity against human MCF7 cells; type: functional, cell-based; outline: as §1
MDA-MB-435 = assay: Antitumor activity against human MDA-MB-435 cells after 24 to 48 hrs by MTT assay; type: functional, cell-based
Outline: (§2)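 MTT read-out. Cells grown at 37 °C in DMEM with 10 mM glucose, 10% fetal calf serum, penicillin/streptomycin and 2 mmol/L glutamine. Seeded at 10^5 cells per well and left 24 h to attach, then compound added over a range of concentrations and cells grown 24 or 48 h. MTT at 1 mg/mL for 2 h at 37 °C in the dark, formazan dissolved in DMSO, OD read at 550 nm.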

SK-MEL-28 = assay: Antitumor activity against human SK-MEL-28 cells after 24 to 48 hrs by MTT assay; type: functional, cell-based; outline: as §1
[3] = Antitumor activity against human IGROV cells after 24 to 48 hrs by MTT assay; type: functional, cell-based; outline: as §2
SF-295 = assay: Antitumor activity against human SF295 cells after 24 to 48 hrs by MTT assay; type: functional, cell-based; outline: as §1
SNB-19 = assay: Antitumor activity against human SNB19 cells after 24 to 48 hrs by MTT assay; type: functional, cell-based; outline: as §1
COLO 205 = assay: Antitumor activity against human COLO205 cells after 24 to 48 hrs by MTT assay; type: functional, cell-based; outline: as §1
HT-29 = assay: Antitumor activity against human HT-29 cells after 24 to 48 hrs by MTT assay; type: functional, cell-based; outline: as §1
Caco-2 [4] = assay: Antitumor activity against human undifferentiated Caco2 cells after 24 to 48 hrs by MTT assay; type: functional, cell-based; outline: as §1
Caco-2 [5] = assay: Antitumor activity against human differentiated Caco2 cells after 24 to 48 hrs by MTT assay; type: cell-based; outline: as §1
Caco-2 [6] = assay: Selectivity index, ratio IC50 for undifferentiated human Caco2 cells to IC50 for differentiated human Caco2 cells; type: functional
Outline: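 Ratio of MTT IC50 in undifferentiated to differentiated Caco-2 cells. MTT conditions: 24 or 48 h exposure, formazan dissolved in DMSO, read at 550 nm, IC50 by regression, triplicate.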

MCF7 [7] = assay: Drug uptake in human MCF7 cells assessed as nuclear localization at 50 nM after 30 mins by confocal microscopic analysis; type: ADME, cell-based; details: mcf7, 0.5 h, 0.05 µM
Outline: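 Imaging in MCF-7 cells by confocal microscopy with 50 nM labeled compound. Cells fixed in paraformaldehyde for 30 min at 4 °C, permeabilized with Triton X-100 for 30 min at 4 °C, and nuclei stained with Hoechst 33342. Images taken with a 63× oil objective.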

Homo sapiens [8] = species: Homo sapiens; assay: Inhibition of human topoisomerase 2-mediated relaxation of supercoiled pBR322 DNA relaxation after 6 mins by agarose gel electrophoresis
Nucleic Acid [9] = assay: Binding affinity to poly(dG-dC).poly(dG-dC) DNA assessed as compound/DNA complex formation at 1 mM by STD NMR spectrophotometric analysis; type: nucleic-acid assay
Outline: (§3)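 Ligand at 1.0 mM with poly(dG-dC)·poly(dG-dC) at 50 μM (as phosphate groups), a 20:1 ligand excess, in H2O/D2O 9:1 with 100 mM phosphate-buffered saline, pH 7.1. Water suppressed by DPFGSE. STD effects taken relative to a reference spectrum with off-resonance saturation at δ −16 ppm, 2 s saturation, typically 512 scans. WaterLOGSY spectra recorded with and without DNA.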

Nucleic Acid [10] = assay: Binding affinity to poly(dG-dC).poly(dG-dC) DNA assessed as compound/DNA complex formation at 1 mM by WaterLOGSY NMR spectrophotometric analysis; type: nucleic-acid assay; outline: as §3
Nucleic Acid [11] = assay: Binding affinity to DNA assessed as binding mode index by measuring aliphatic signals by DF-STD spectrophotometric analysis; type: nucleic-acid assay
Outline: (§4)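 DF-STD NMR on poly(dG-dC)·poly(dG-dC) in H2O/D2O 9:1 with 100 mM phosphate-buffered saline, pH 7.1. Ligand 1.0 mM; DNA 50 μM as phosphate (20:1 ligand excess). Saturation is centred on the aromatic or low-field aliphatic region for 2 s, with a reference off-resonance at δ −16 ppm and 512 scans. The binding mode index is the relative response of ligand protons to base versus sugar/backbone saturation.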

Nucleic Acid [12] = assay: Binding affinity to DNA assessed as binding mode index by measuring aromatic signals by DF-STD spectrophotometric analysis; type: nucleic-acid assay; outline: as §4
Caco-2 [13] = assay: Cell cycle arrest in human Caco2 cells assessed as accumulation at G1 phase at 1 uM after 48 hrs by propidium iodide staining based flow cytometric analysis (reference value: 42%); type: functional
Caco-2 [14] = assay: Cell cycle arrest in human Caco2 cells assessed as accumulation at G2/M phase at 1 uM after 48 hrs by propidium iodide staining based flow cytometric analysis (reference value: 21%); type: functional
Caco-2 [15] = assay: Cell cycle arrest in human Caco2 cells assessed as accumulation at S phase at 1 uM after 48 hrs by propidium iodide staining based flow cytometric analysis (reference value: 36%); type: functional
Caco-2 [16] = assay: Induction of cyclin A expression in human Caco2 cells at 1 uM after 48 hrs by Western blot analysis; type: functional
Outline: (§5)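 Caco-2 cells treated for 48 h (1 or 5 μM for Hsp27; 1 μM for cyclin A). Lysed in ice-cold 50 mM Tris, 150 mM NaCl, 10 mM EDTA, 1% Triton with protease inhibitors. Equal protein run on 8–12% SDS-PAGE and transferred to nitrocellulose. Primary antibody overnight in TBS/Tween/1% milk, then HRP secondary; bands detected by ECL.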

Caco-2 [17] = assay: […] of cell differentiation in human Caco2 cells assessed as increase in ALP activity at 1 uM after 48 hrs; type: functional; set-up: scale not given: the % may be the effect or the level left
Outline: (§6)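 Caco-2 cells cultured 48 h with 0, 1, 5 or 10 μM compound. Attached and floating cells washed and lysed in 0.25% sodium deoxycholate. ALP activity measured with a diagnostic ALP reagent and protein by Bradford microassay. Activity expressed as units per mg protein, as a differentiation marker.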

Caco-2 [18] = assay: […] of cell differentiation in human Caco2 cells assessed as increase in ALP activity at 5 uM after 48 hrs; type: functional; set-up: scale not given: the % may be the effect or the level left; outline: as §6
Caco-2 [19] = assay: Increase in Hsp27 protein expression in human Caco2 cells after 48 hrs by Western blot analysis; type: functional, cell-based; outline: as §5
[20] = Cardiotoxicity in rat H9c2 cells assessed as cell viability at 1 uM up to 120 hrs by MTT assay; type: toxicity, cell-based; details: read-out: Activity
Outline: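 Rat H9C2 cardiomyoblasts, passages 4–10, grown at 37 °C in DMEM with FBS, glutamine and penicillin/streptomycin. Plated at 2000 cells/well in quadruplicate and given compound at 1 μM for the indicated times. MTT reagent added for 2 h in the incubator, then absorbance read at 570 nm. Data are mean ± SD.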

Homo sapiens [21] = species: Homo sapiens; assay: Inhibition of human topoisomerase 2-mediated relaxation of supercoiled pBR322 DNA relaxation at 5 uM after 6 mins by agarose gel electrophoresis
Outline: (§7)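 Compound at 5 or 10 μM. Run 6 min at 37 °C and stopped with EDTA/SDS/glycerol dye. Products run on 1% agarose in 0.5× TBE at 4 V/cm for 1 h, stained with ethidium bromide, bands quantified.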

Homo sapiens [22] = species: Homo sapiens; assay: Inhibition of human topoisomerase 2-mediated relaxation of supercoiled pBR322 DNA relaxation at 10 uM after 6 mins by agarose gel electrophoresis; outline: as §7

## CCCNC(=O)Nc1csc2c1C(=O)c1ccccc1C2=O
[1]
  IC50: 9.5 µM
SW-620
  IC50: 6.5 µM
U-937
  IC50: 10.1 µM

## O=C(CCN1CCOCC1)Nc1csc2c1C(=O)c1ccccc1C2=O
[1]
  IC50: 10.1 µM
SW-620
  IC50: 20.1 µM
U-937
  IC50: 7.2 µM

## O=C1c2ccccc2C(=O)c2c(NC(=O)[C@@H]3CCCN3)csc21
[1]
  IC50: 6.7 µM
SW-620
  IC50: 5.4 µM
U-937
  IC50: 0.9 µM

## Nc1csc2c1C(=O)c1ccccc1C2=O
MCF7 [2]
  IC50: 3.2 µM
[1]
  IC50: 11.3 µM
SW-620
  IC50: 4 µM
U-937
  IC50: 10.1 µM

## O=C(CO)Nc1csc2c1C(=O)c1ccccc1C2=O
[1]
  IC50: 10.1 µM
SW-620
  IC50: 18.5 µM
U-937
  IC50: 15.1 µM

## CN(C)CCNCCC(=O)Nc1csc2c1C(=O)c1ccccc1C2=O.Cl.Cl
MCF7 [2]
  IC50: 0.6 µM
[1]
  IC50: 2 µM
SW-620
  IC50: 0.6 µM
U-937
  IC50: 1.3 µM
MDA-MB-435
  IC50: 0.5 µM
SK-MEL-28
  IC50: 0.3 µM
[3]
  IC50: 2 µM
SF-295
  IC50: 0.6 µM
SNB-19
  IC50: 0.9 µM
COLO 205
  IC50: 1.1 µM
HT-29
  IC50: 0.5 µM
Caco-2 [4]
  IC50: 0.8 µM
Caco-2 [5]
  IC50: 3.8 µM
Caco-2 [6]
  Ratio IC50: 0.21
MCF7 [7]
  Drug uptake: Active
Homo sapiens [8]
  inhibition: Dose-dependent effect
Nucleic Acid [9]
  Activity: Active
Nucleic Acid [10]
  Activity: Active
Nucleic Acid [11]
  Activity: 0.9
Nucleic Acid [12]
  Activity: 1.01
Caco-2 [13]
  Activity: 20%
Caco-2 [14]
  Activity: 26%
Caco-2 [15]
  Activity: 53%
Caco-2 [16]
  Activity: 43%
Caco-2 [17]
  Activity: 35%
Caco-2 [18]
  Activity: >180%
Caco-2 [19]
  Activity: Dose-dependent effect
[20]
  viability at 120 h, 1 µM: 76%

## CN(C)CCNC(=O)Nc1csc2c1C(=O)c1ccccc1C2=O
[1]
  IC50: 8.7 µM
SW-620
  IC50: 5.9 µM
U-937
  IC50: 9.8 µM

## O=C(CCS)Nc1csc2c1C(=O)c1ccccc1C2=O
[1]
  IC50: 15.2 µM
SW-620
  IC50: 20.7 µM
U-937
  IC50: 23.9 µM

## N[C@@H](Cc1ccccc1)C(=O)Nc1csc2c1C(=O)c1ccccc1C2=O.O=C(O)C(F)(F)F
[1]
  IC50: > 40 µM
SW-620
  IC50: 30.5 µM
U-937
  IC50: > 40 µM
Homo sapiens [21]
  inhibition: inactive
Homo sapiens [22]
  inhibition: inactive
Nucleic Acid [9]
  Activity: inactive
Nucleic Acid [10]
  Activity: inactive
Caco-2 [13]
  Activity: 37%
Caco-2 [14]
  Activity: 18%
Caco-2 [15]
  Activity: 44%
Caco-2 [16]
  Activity: inactive

## C[C@H](N)C(=O)Nc1csc2c1C(=O)c1ccccc1C2=O
[1]
  IC50: > 40 µM
SW-620
  IC50: 12.4 µM
U-937
  IC50: 9.1 µM

## O=C(CCO)Nc1csc2c1C(=O)c1ccccc1C2=O
[1]
  IC50: 9.2 µM
SW-620
  IC50: 20.3 µM
U-937
  IC50: 15 µM

## O=C(CN1CCOCC1)Nc1csc2c1C(=O)c1ccccc1C2=O
[1]
  IC50: 7.1 µM
SW-620
  IC50: 10.8 µM
U-937
  IC50: 4.3 µM

## CN(C)CCNCC(=O)Nc1csc2c1C(=O)c1ccccc1C2=O
[1]
  IC50: 4.9 µM
SW-620
  IC50: 2.1 µM
U-937
  IC50: 4 µM

## O=C(CS)Nc1csc2c1C(=O)c1ccccc1C2=O
[1]
  IC50: 13.6 µM
SW-620
  IC50: 20.9 µM
U-937
  IC50: 30.1 µM

## NCCCC[C@H](N)C(=O)Nc1csc2c1C(=O)c1ccccc1C2=O
[1]
  IC50: > 40 µM
SW-620
  IC50: > 40 µM
U-937
  IC50: 20 µM

## NCCC(=O)Nc1csc2c1C(=O)c1ccccc1C2=O.O=C(O)C(F)(F)F
[1]
  IC50: 3.7 µM
SW-620
  IC50: 0.8 µM
U-937
  IC50: 1.7 µM
MDA-MB-435
  IC50: 0.4 µM
SK-MEL-28
  IC50: 1.5 µM
[3]
  IC50: 1.2 µM
SF-295
  IC50: 2.8 µM
SNB-19
  IC50: 1.6 µM
COLO 205
  IC50: 0.4 µM
HT-29
  IC50: 0.6 µM
Caco-2 [4]
  IC50: 2.6 µM
Caco-2 [5]
  IC50: 6.1 µM
Caco-2 [6]
  Ratio IC50: 0.43

## NCC(=O)Nc1csc2c1C(=O)c1ccccc1C2=O
[1]
  IC50: 6.2 µM
SW-620
  IC50: 2.3 µM
U-937
  IC50: 7 µM

## CCN(CC)CC(=O)Nc1csc2c1C(=O)c1ccccc1C2=O
[1]
  IC50: 8.5 µM
SW-620
  IC50: 4 µM
U-937
  IC50: 5.1 µM

From ChEMBL document CHEMBL1799973, “Design, synthesis, and cytotoxic evaluation of acyl derivatives of 3-aminonaphtho[2,3-b]thiophene-4,9-dione, a quinone-based system” (J Med Chem, 2011)
